According to ChEMBL document CHEMBL3627607, “A Novel Pyrazolopyridine with in Vivo Activity in Plasmodium berghei- and Plasmodium falciparum-Infected Mouse Models from Structure-Activity Relationship Studies around the Core of Recently Identified Antimalarial Imidazopyridazines” (J Med Chem, 2015):

How the values were obtained:
Plasmodium berghei [1] = assay: Antiplasmodial activity against Plasmodium berghei ANKA expressing GFP infected in mouse assessed as reduction of parasitemia level at 50 mg/kg, po qd for 4 days measured on day 4 post last dose by flow cytometric analysis relative to control; assay type: functional; design: scale not given: the % may be the effect or the level left
Outline: (§1)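 Mice (n = 3) infected with GFP-transfected P. berghei ANKA. Test agents were suspended in HPMC vehicle (0.5% w/v hydroxypropylmethylcellulose, 0.5% v/v benzyl alcohol, 0.4% v/v Tween 80, 0.9% w/v NaCl in water). Dosed orally at 4, 24, 48 and 72 h post-infection. Parasitemia read by flow cytometry on day 4 (96 h), detection limit 0.1%. Activity = control-minus-treated mean % parasitemia, relative to control.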

[2] = AUC (0 to 8 hrs) in Plasmodium falciparum 3D7 infected in non-myelodepleted NOD-SCID IL2Rgammanull mouse engrafted with human erythrocytes at 0.5 mg/kg, po; assay type: ADME, organism-based; design: dose 0.5 mg/kg, time < 8 hr, route oral; settings: in vivo
Outline: (§2)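 Engrafted NSG (scid IL2Rgc null) mice infected with P. falciparum were given one oral dose per day for four days. Blood was sampled to measure parent and its sulfone metabolite.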

Liver microsome [3] = assay: Metabolic stability of the compound in human liver microsomes assessed as compound remaining at 0.1 uM after 30 mins by LC-MS/MS analysis; assay type: ADME; settings: 0.5 h
[4] = AUC (0 to 8 hrs) in Plasmodium falciparum 3D7 infected in non-myelodepleted NOD-SCID IL2Rgammanull mouse engrafted with human erythrocytes at 1.5 mg/kg, po; assay type: ADME, organism-based; design: dose 1.5 mg/kg, time < 8 hr, route oral; settings: in vivo; outline: as §2
[5] = Tmax in Plasmodium falciparum 3D7 infected in non-myelodepleted NOD-SCID IL2Rgammanull mouse engrafted with human erythrocytes at 10 mg/kg, po; assay type: ADME, organism-based; settings: in vivo
Outline: (§3)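 Humanized NSG mice infected with P. falciparum received one oral dose per day for 4 consecutive days. Blood was sampled for exposure, with levels of both parent and its main active metabolite measured. Tmax was taken from the blood concentration–time profile after oral dosing.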

[6] = Cmax in Plasmodium falciparum 3D7 infected in non-myelodepleted NOD-SCID IL2Rgammanull mouse engrafted with human erythrocytes at 10 mg/kg, po; assay type: ADME, organism-based; design: dose 10 mg/kg, route oral; settings: in vivo; outline: as §2
Liver microsome [7] = assay: Metabolic stability of the compound in rat liver microsomes assessed as compound remaining at 0.1 uM after 30 mins by LC-MS/MS analysis; assay type: ADME; settings: 0.5 h
Rattus norvegicus [8] = assay: Volume of distribution in rat at 5 mg/kg, iv; assay type: ADME, organism-based; settings: in vivo
Blood [9] = assay: Drug metabolism in rat blood assessed as 5-(3-(Cyclopropylsulfonyl)phenyl)-3-(4-(methylsulfonyl)-phenyl)pyrazolo[1,5-a]pyridine formation at 20 mg/kg, po and 5 mg/kg, iv by LC-MS/MS analysis; assay type: ADME, organism-based; settings: in vivo
Outline: (§4)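 Metabolites identified by LC-ESI-MS/MS in blood samples from the rat PK study (oral and intravenous dosing).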

[10] = AUC (0 to 2 hrs) in Plasmodium falciparum 3D7 infected in non-myelodepleted NOD-SCID IL2Rgammanull mouse engrafted with human erythrocytes at 0.1 mg/kg, po; assay type: ADME, organism-based; design: time < 2 hr, dose 0.1 mg/kg, route oral; settings: in vivo; outline: as §2
Blood [11] = assay: Drug metabolism in mouse assessed as 5-(3-(Cyclopropylsulfonyl)phenyl)-3-(4-(methylsulfonyl)-phenyl)pyrazolo[1,5-a]pyridine level in blood at 50 mg/kg, po after 1 hr; assay type: ADME, organism-based; settings: in vivo, read-out: Drug metabolism
Outline: (§5)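 Snapshot whole-blood levels of parent and its sulfone metabolite at 1, 4 and 24 h after the first 50 mg/kg oral dose. Samples came from the P. berghei-infected efficacy mice, dosed in HPMC suspension vehicle.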

[12] = Half life in rat at 15 mg/kg, po; assay type: ADME, organism-based; settings: in vivo
[13] = Tmax in Plasmodium falciparum 3D7 infected in non-myelodepleted NOD-SCID IL2Rgammanull mouse engrafted with human erythrocytes at 0.1 mg/kg, po; assay type: ADME, organism-based; settings: in vivo; outline: as §2
Rattus norvegicus [14] = assay: Half life in rat at 5 mg/kg, iv; assay type: ADME, organism-based; settings: in vivo
[15] = Cmax in Plasmodium falciparum 3D7 infected in non-myelodepleted NOD-SCID IL2Rgammanull mouse engrafted with human erythrocytes at 0.1 mg/kg, po; assay type: ADME, organism-based; design: dose 0.1 mg/kg, route oral; settings: in vivo; outline: as §2
Plasmodium berghei [16] = assay: Antiplasmodial activity against Plasmodium berghei ANKA expressing GFP infected in mouse assessed as means survival days at 50 mg/kg, po qd for 4 days; assay type: functional
Outline: (§6)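 Mice (n = 3) infected with GFP-transfected P. berghei ANKA. Compounds dissolved or suspended in HPMC vehicle (0.5% w/v hydroxypropylmethylcellulose, 0.5% v/v benzyl alcohol, 0.4% v/v Tween 80, 0.9% w/v NaCl in water). Dosed orally 4, 24, 48 and 72 h after infection. Parasitemia read by flow cytometry (detection limit 0.1%). Survival recorded as mean survival time in days.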

[17] = Drug level in mouse blood at 50 mg/kg, po after 24 hrs; assay type: ADME, organism-based; settings: blood, read-out: Drug uptake; outline: as §5
Plasmodium berghei [18] = assay: Antiplasmodial activity against Plasmodium berghei ANKA expressing GFP infected in mouse assessed as means survival days at 10 mg/kg, po qd for 4 days; assay type: functional; outline: as §6
[19] = Selectivity index, ratio of IC50 for African green monkey VERO cells to IC50 for multidrug resistant Plasmodium falciparum K1; assay type: toxicity, cell-based; settings: read-out: Ratio IC50
[20] = Drug level in mouse blood at 50 mg/kg, po after 1 hr; assay type: ADME, organism-based; settings: read-out: Drug uptake; outline: as §5
[21] = Tmax in Plasmodium falciparum 3D7 infected in non-myelodepleted NOD-SCID IL2Rgammanull mouse engrafted with human erythrocytes at 30 mg/kg, po; assay type: ADME, organism-based; settings: in vivo; outline: as §3
Blood [22] = assay: Drug metabolism in rat blood assessed as metabolite formation from sulfone oxidation on pyrazole at 20 mg/kg, po and 5 mg/kg, iv by LC-MS/MS analysis; assay type: ADME, organism-based; settings: in vivo; outline: as §4
[23] = Metabolic stability of the compound in mouse liver microsomes assessed as compound remaining at 0.1 uM after 30 mins by LC-MS/MS analysis; assay type: ADME; settings: 0.5 h
Blood [24] = assay: Drug metabolism in mouse assessed as 5-(3-(Cyclopropylsulfonyl)phenyl)-3-(4-(methylsulfonyl)-phenyl)pyrazolo[1,5-a]pyridine level in blood at 50 mg/kg, po after 4 hrs; assay type: ADME, organism-based; settings: in vivo; outline: as §5
Plasmodium falciparum [25] = assay: Antiplasmodial activity against Plasmodium falciparum 3D7 infected in po dosed non-myelodepleted NOD-SCID IL2Rgammanull mouse engrafted with human erythrocytes assessed as reduction of parasitemia level administered qd for 4 days; assay type: functional; settings: 3D7, po, 96 h
Outline: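 P. falciparum-infected engrafted NSG mice were dosed orally once daily for four consecutive days. Blood parasitemia was monitored, and a 90% effective dose was derived along with the blood exposure at that dose.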

[26] = AUC (0 to 23 hrs) in Plasmodium falciparum 3D7 infected in non-myelodepleted NOD-SCID IL2Rgammanull mouse engrafted with human erythrocytes at 30 mg/kg, po; assay type: ADME, organism-based; design: dose 30 mg/kg, time < 23 hr, route oral; settings: in vivo; outline: as §2
[27] = Drug level in mouse blood at 50 mg/kg, po after 4 hrs; assay type: ADME, organism-based; settings: read-out: Drug uptake; outline: as §5
Blood [28] = assay: Drug metabolism in rat blood assessed as metabolite formation from sulfone oxidation on pyridine core and phenyl ring at 20 mg/kg, po and 5 mg/kg, iv by LC-MS/MS analysis; assay type: ADME, organism-based; settings: in vivo; outline: as §4
Plasmodium berghei [29] = assay: Antiplasmodial activity against Plasmodium berghei ANKA expressing GFP infected in mouse assessed as reduction of parasitemia level at 3 mg/kg, po qd for 4 days measured on day 4 post last dose by flow cytometric analysis relative to control; assay type: functional; design: scale not given: the % may be the effect or the level left; outline: as §1
Plasmodium falciparum [30] = assay: Antiplasmodial activity against drug sensitive Plasmodium falciparum NF54 infected in human erythrocytes after 48 hrs by [3H]-hypoxanthine incorporation assay; assay type: functional, organism-based
[31] = Tmax in Plasmodium falciparum 3D7 infected in non-myelodepleted NOD-SCID IL2Rgammanull mouse engrafted with human erythrocytes at 0.5 mg/kg, po; assay type: ADME, organism-based; settings: in vivo; outline: as §3

## C[S+]([O-])c1ccc(-c2cnn3ccc(-c4cccc(S(=O)(=O)C5CC5)c4)cc23)cc1 (stereo unspecified)
Plasmodium berghei [1]
  Activity: 99.8%
[2]
  AUC(0-t) at 8 h: 12.1 ng·h/mL
Liver microsome [3]
  Stability: Stable
[4]
  AUC(0-t) at 8 h: 40.5 ng·h/mL
[5]
  Tmax: 2 h
[6]
  Cmax: 50 ng/mL
Liver microsome [7]
  Stability: Stable
Rattus norvegicus [8]
  Vd: 6.8 L/kg
Blood [9]
  Drug metabolism: metabolite_detected
[10]
  AUC(0-t) at 2 h: 2.1 ng·h/mL
Blood [11]
  concentration: 7900 nM
[12]
  half-life: 1 h
[13]
  Tmax: 0.25 h
Rattus norvegicus [14]
  t1/2: 2.7 h
[15]
  Cmax: 2 ng/mL
Plasmodium berghei [16]
  MSD: >30 days
[17]
  concentration at 24 h: 30 nM
Plasmodium berghei [18]
  MSD: 8 days
[19]
  selectivity ratio: > 1000
[20]
  concentration at 1 h: 2960 nM
[21]
  Tmax: 6 h
Blood [22]
  Drug metabolism: metabolite_detected
[23]
  Stability: Stable
Blood [24]
  Drug metabolism: 10.3 µM
Plasmodium falciparum [25]
  ED90: 0.5 mg/kg
[26]
  AUC(0-t) at 23 h: 1240 ng·h/mL
[27]
  concentration at 4 h: 1780 nM
Blood [28]
  Drug metabolism: metabolite_detected
Plasmodium berghei [29]
  Activity: 75%
Plasmodium falciparum [30]
  IC50: 6 nM
[31]
  Tmax: 0.25 h
